Measured values published in paper PMC3651860 (Journal of the American Chemical Society, 2011).
“Also recorded” adds a separate entry of the source. Like-named read-outs stand apart in the source and are kept apart here. Primed or numbered codes have the meaning given here. Biotin′ = not defined here; Az8 = not defined here

How the values were obtained:
[1] = system: AKT in fixed OVCAR3 cells; assay: Immunocytochemistry; assay type: cell-based; conditions: permeabilized OVCAR3 cells, unstimulated vs EGF+insulin
Method in brief: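 OVCAR3 cells were left unstimulated or treated with EGF plus insulin, then fixed and permeabilized. They were stained with fluorescein-labelled test compound, and a fluorescein-conjugated anti-Akt monoclonal antibody served as benchmark. Akt localization was imaged by immunofluorescence microscopy.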

Akt1-S473E-T308P [2] = assay: Competitive enzyme kinetic assays of Akt1 with triligand; assay type: biochemical
Method in brief: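 Akt1 kinase domain (S473E mimic, Hi5 insect-cell expressed, T308-phosphorylated form) assayed at varying peptide-substrate or ATP concentrations across varying test compound concentrations. KM and Vmax were fitted by nonlinear regression. Ki came from negative x-intercepts of Dixon plots (1/v vs [compound], varying ATP), and Ki' from intercepts of Cornish-Bowden plots ([peptide]/v vs [compound], varying peptide). Both are given as mean ± standard deviation.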

GSK3β = assay: ELISA-based binding analysis over a range of kinase concentrations, GSK3β; conditions: Figure S18
Akt1 = assay: ELISA-based binding analysis over a range of kinase concentrations, Akt1; conditions: Figure S18
Akt-S473E = assay: ELISA with immobilized Akt-S473E; assay type: binding
Method in brief: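 Akt1-S473E kinase domain, expressed in Hi5 insect cells, was immobilized on Ni-NTA plates. It was incubated with varying concentrations of biotinylated test peptide. Binding signal was normalized to the binding observed at saturation.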

Akt1-S473E-T308P [3] = conditions: read-out: KM (literature); ATP; ref 21 (Klein et. al.); cited from earlier work
Akt1-S473E-T308P [4] = assay: Akt1 kinase inhibition test of candidate anchor sequences; assay type: biochemical; conditions: Figure S6
Target sequence in this assay (P31749 150-480 S473E limits assumed): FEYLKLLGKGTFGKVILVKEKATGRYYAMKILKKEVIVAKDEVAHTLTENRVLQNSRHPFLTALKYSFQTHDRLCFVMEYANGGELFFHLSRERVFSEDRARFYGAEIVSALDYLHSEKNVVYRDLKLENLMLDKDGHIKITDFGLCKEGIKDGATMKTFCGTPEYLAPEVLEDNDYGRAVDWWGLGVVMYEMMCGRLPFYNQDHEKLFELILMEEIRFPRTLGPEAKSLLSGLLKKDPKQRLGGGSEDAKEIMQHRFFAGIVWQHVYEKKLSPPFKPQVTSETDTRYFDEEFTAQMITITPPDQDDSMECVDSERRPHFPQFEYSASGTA

[5] = molecular target: Akt1 kinase domain with the S473E mutation (Akt1-S473E)

## fluorescein-labeled triligand: fluorescein-labeled triligand employed as an ICC imaging agent (chain 1 VFYRLGY; chain 2 FWFLRG; chain 3 RHERI; N-terminal azido amino acid Az8 before V, joined through a 1,4-triazole to the Pra of the secondary peptide | N-terminal propargylglycine (Pra) before F, joined through a 1,4-triazole to Az8 of the an)
[1]
  Akt localization in ICC (in words): localization of Akt at the plasma membrane after cell stimulation

## triligand: tertiary peptide Ac-Az8-RHERI-CONH2 conjugated to the biligand to form a biotinylated branched triligand (chain 1 VFYRLGY; chain 2 FWFLRG; not fully specified; N-terminal azido amino acid Az8 before V, joined through a 1,4-triazole to the Pra of the secondary peptide; C-terminal biotin | N-terminal propargylglycine (Pra) before F, joined through a 1,4-triazo)
Akt1-S473E-T308P [2]
  inhibitory potency (in words): low micromolar inhibitory potency
Akt1-S473E-T308P [2]; ATP is the varied substrate
  effect on KM: no effect on KM
Akt1-S473E-T308P [2]; increasing triligand concentration, varied [ATP] or varied [peptide]
  effect on enzyme Vmax: reduction in the enzyme Vmax for both substrates
Akt1-S473E-T308P [2]; peptide concentration is varied
  effect on KM: KM decreases
Akt1-S473E-T308P [2]; varied [ATP], variable [Triligand]
  inhibition mode: noncompetitive inhibition
Akt1-S473E-T308P [2]; varied [ATP], variable [Triligand], listed as Triligand
  inhibition mode: Noncompetitive
Akt1-S473E-T308P [2]; varied [Peptide], variable [Triligand]
  inhibition mode: uncompetitive inhibition
Akt1-S473E-T308P [2]; with respect to ATP and peptide substrates
  mode of inhibition / inhibitory mechanism, overall: allosteric mode of inhibition; also recorded: triligand inhibition occurs in a noncompetitive fashion; also recorded: not competitive with respect to either the peptide or ATP binding site; also recorded: allosteric mechanism
GSK3β
  decrease of affinity for GSK3β, biligand to triligand: approximately 2 fold
Akt1
  change of affinity for Akt1, biligand to triligand: increases modestly
Akt-S473E; comparison within anchor/biligand/triligand series
  affinity for Akt1 (in words): only marginally improved over the biligand; also recorded: only a modest affinity improvement

## Nc1ncnc2c1ncn2[C@@H]1O[C@H](COP(=O)(O)OP(=O)(O)OP(=O)(O)O)[C@@H](O)[C@H]1O [ATP, reference compound]
Akt1-S473E-T308P [2]; Akt1-S473E-T308P, V vs. [ATP], variable [Triligand], nonlinear regression
  Vmax: 98996 ± 8242 pmol/min/mg
Akt1-S473E-T308P [2]; read-out: KM (this work), Akt1-S473E-T308P, nonlinear regression (GraphPad), V vs. [ATP], variable [Triligand]
  Km: 213 ± 25 µM
Akt1-S473E-T308P [3]
  Km: 155 µM

## Az8-VFYRLGY-CONH2 [anchor peptide]
Akt1-S473E-T308P [4]; absence of the conjugated small molecule inhibitor (Ac7)
  inhibition of the Akt1 kinase: ~95%
Akt1-S473E-T308P [4]; presence of the conjugated small molecule inhibitor (Ac7)
  inhibition of the Akt1 kinase: ~95%
Akt-S473E; anchor peptide, Akt, assay of this value not stated at the place
  affinity: > 25 µM

## {Ac-Az8}-VFYRLGY-{Biotin′} (reading uncertain; also: printed as Ac-Az8-VFYRLGY-Biotin) [biotinylated anchor peptide Ac-Az8-VFYRLGY-Biotin]
[5]
  Kd: > 25 µM
